Some results are limits rather than exact numbers.

Assay [1] has as its target Delta-type opioid receptor (Mus musculus, UniProt P32300). In words: Inhibition of [3H]-NTI binding to Opioid receptor delta 1 from mouse brain membranes. In a few lines:
(§1)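 Competition binding of test ligands against tritiated radioligands on mouse brain membranes; the μ site used [3H]DAMGO. IC50 was converted to Ki by the Cheng-Prusoff equation using radioligand concentration and KD. Values are arithmetic means of at least 3 determinations, ±SEM.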

The species named for assay [2] is Cavia porcellus. In words: Agonist activity expressed as inhibitory concentration against contraction of electrically stimulated guinea pig ileum. In kind it is functional. In a few lines: (§2)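 Electrically stimulated smooth muscle: longitudinal muscle of guinea pig ileum (GPI) and mouse vas deferens (MVD). Inhibition of contraction was measured for ligands acting as full agonists, and potency was given as IC50 (nM). Three or more replicate determinations were run per compound.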

Assay [3] concerns the target Kappa-type opioid receptor (Mus musculus, UniProt P33534). In words: Inhibition of [3H]U-69593 binding to Opioid receptor kappa 1 from mouse brain membranes. The method, boiled down: as §1
In another assay the target is Mu-type opioid receptor (Mus musculus, UniProt P42866). In words: Inhibition of [3H]DAMGO binding to Opioid receptor mu 1 from mouse brain membranes. The method, boiled down:
as §1

The species named for assay [4] is Mus musculus. In words: Agonist activity expressed as inhibitory concentration against contraction of electrically stimulated mouse vas deferens. In kind it is functional. The method, boiled down: as §2
For assay [5], the species on record is Cavia porcellus. The experiment in a line: Agonist activity expressed as percent inhibition of contraction of electrically stimulated guinea pig ileal longitudinal muscle at a concentration of 1 uM. In kind it is functional, Muscle tissue. The method, boiled down: (§3)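 Electrically stimulated GPI longitudinal muscle or MVD preparations. Ligands that were not full agonists were tested at 1 µM. Inhibition of contraction was expressed as a percentage of the maximal response. Three or more replicate determinations were run per compound.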

Assay [6] is filed under the species Mus musculus. In words: Agonist activity expressed as percent inhibition of contraction of electrically stimulated mouse vas deferens at a concentration of 1 uM. In kind it is functional. The method, boiled down:
as §3

Sequence of Mu-type opioid receptor (P42866 whole entry): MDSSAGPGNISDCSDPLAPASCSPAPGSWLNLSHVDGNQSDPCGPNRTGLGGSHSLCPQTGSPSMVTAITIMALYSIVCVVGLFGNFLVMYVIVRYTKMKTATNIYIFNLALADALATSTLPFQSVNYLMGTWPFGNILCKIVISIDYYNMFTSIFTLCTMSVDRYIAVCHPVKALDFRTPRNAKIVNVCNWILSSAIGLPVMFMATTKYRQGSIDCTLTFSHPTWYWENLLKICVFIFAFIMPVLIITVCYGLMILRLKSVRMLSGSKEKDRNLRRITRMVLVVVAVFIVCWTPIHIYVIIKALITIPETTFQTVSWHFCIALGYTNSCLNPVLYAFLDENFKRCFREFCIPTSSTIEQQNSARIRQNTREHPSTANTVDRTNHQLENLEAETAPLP
Sequence of Delta-type opioid receptor (P32300 whole entry): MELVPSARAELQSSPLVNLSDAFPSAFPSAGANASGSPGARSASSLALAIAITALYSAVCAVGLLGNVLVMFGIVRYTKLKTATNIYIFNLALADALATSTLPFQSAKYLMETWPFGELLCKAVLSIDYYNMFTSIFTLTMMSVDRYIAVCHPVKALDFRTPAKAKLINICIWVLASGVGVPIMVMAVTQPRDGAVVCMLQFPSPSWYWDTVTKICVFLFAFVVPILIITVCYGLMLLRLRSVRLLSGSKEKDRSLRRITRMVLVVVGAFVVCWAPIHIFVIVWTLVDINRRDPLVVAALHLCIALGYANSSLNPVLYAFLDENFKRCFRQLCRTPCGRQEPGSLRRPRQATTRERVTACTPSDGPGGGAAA
Sequence of Kappa-type opioid receptor (P33534 whole entry): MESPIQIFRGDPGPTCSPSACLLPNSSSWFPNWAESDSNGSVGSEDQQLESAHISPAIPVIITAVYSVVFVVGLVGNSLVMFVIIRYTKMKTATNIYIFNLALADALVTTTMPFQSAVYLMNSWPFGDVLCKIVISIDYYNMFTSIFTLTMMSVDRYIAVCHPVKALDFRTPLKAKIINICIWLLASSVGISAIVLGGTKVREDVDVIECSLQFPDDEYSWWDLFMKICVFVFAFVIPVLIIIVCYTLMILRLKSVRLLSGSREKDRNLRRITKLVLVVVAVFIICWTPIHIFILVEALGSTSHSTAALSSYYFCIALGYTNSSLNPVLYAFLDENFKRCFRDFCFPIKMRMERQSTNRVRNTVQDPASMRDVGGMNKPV

As a reminder, the Ki is the equilibrium dissociation constant of an inhibitor or competing ligand from its target. The IC50 is the point on the concentration scale where inhibition reaches its midpoint. Lower therefore signals greater potency. As for `CN1CCC23c4c5ccc(O)c4O[C@H]2C(=O)[C@@]2(CCc4ccccc4C2)C[C@@]3(O)C1C5` (stereo not given in full), the inhibition constant Ki in assay [1] is 4.6 nM; in assay [3], above 1000 nM; on Mu-type opioid receptor, 18 nM. In addition, the results for the IC50 in the assay listed under Cavia porcellus [2] and in the assay filed under Mus musculus [4] were 183 nM and 24 nM, respectively.
Take `O=C1[C@@H]2Oc3c(O)ccc4c3[C@@]23CCN(CC2CC2)[C@H](C4)[C@]3(O)CC12Cc1ccccc1C2`: the figures for the Ki (in assay [1]; in assay [3]; on Mu-type opioid receptor) were 0.25 nM, above 3000 nM and 1.5 nM, respectively. In addition, the Max response is reported as 16% in the assay listed under Cavia porcellus [5] and 8% in the assay filed under Mus musculus [6].
Take `O=C1[C@@H]2Oc3c(O)ccc4c3C23CCN(CC2CC2)C(C4)[C@]3(O)C[C@@]12CCc1ccccc1C2` (stereo not given in full): the Ki worked out at 0.0041 nM in assay [1], 147 nM in assay [3] and 0.72 nM on Mu-type opioid receptor. In addition, the Max response in the assay filed under Cavia porcellus [5] is 16%; in the assay listed under Mus musculus [6], 3%.
For `O=C1[C@@H]2Oc3c(O)ccc4c3C23CCN(CC2CC2)C(C4)[C@]3(O)C[C@]12CCc1ccccc1C2` (stereo not given in full), in that order: 0.0019 nM, above 1000 nM, 0.38 nM, 2% and 4%.
In the case of `CN1CCC23c4c5ccc(O)c4O[C@H]2C(=O)[C@@]2(CCc4ccccc4C2)C[C@H]3C1C5` (stereo not given in full), the Ki was 8.3 nM in assay [1], 88 nM in assay [3] and 2.8 nM at Mu-type opioid receptor. This molecule showed an IC50 in the assay listed under Cavia porcellus [2] of 130 nM. In the assay listed under Mus musculus [6], the Max response is recorded as 42%.
As for `CN1CC[C@]23c4c5ccc(O)c4O[C@H]2C(=O)C2(Cc4ccccc4C2)C[C@@]3(O)[C@H]1C5` [SPIROINDANYLOXYMORPHONE], the inhibitory constant (Ki) in assay [1] is 2.8 nM; in assay [3] it was above 3000 nM; at Mu-type opioid receptor, 14 nM. Moreover, the Max response in the assay listed under Cavia porcellus [5] was 55%. This molecule returned an IC50 in the assay listed under Mus musculus [4] of 22 nM.
As to `CN1CCC23c4c5ccc(O)c4O[C@H]2C(=O)[C@]2(CCc4ccccc4C2)C[C@@]3(O)C1C5` (stereo not given in full), the Ki was 9.3 nM in assay [1], above 3000 nM in assay [3] and 28 nM at Mu-type opioid receptor. Moreover, the IC50 in the assay listed under Cavia porcellus [2] worked out at 629 nM; in the assay filed under Mus musculus [4], 28 nM.
Take `CN1CCC23c4c5ccc(O)c4O[C@H]2C(=O)[C@]2(CCc4ccccc4C2)C[C@H]3C1C5` (stereo not given in full): the inhibition constant (Ki) in assay [1] is 182 nM; in assay [3] it was above 1000 nM; on Mu-type opioid receptor it was 119 nM. This molecule also registered an IC50 in the assay listed under Cavia porcellus [2] of 107 nM. In the assay filed under Mus musculus [6], this molecule yielded a Max response of 17%.

The values above are taken from ChEMBL document CHEMBL1130152, “7-spirobenzocyclohexyl derivatives of naltrexone, oxymorphone, and hydromorphone as selective opioid receptor ligands” (J Med Chem, 1997).
